# Bioassay records (PubChem BioAssay)
# sPLA2-III inh: Blocks human group III sPLA2 activity; Q9NZ20; QFRET BODIPY PC-A2 liposome hydrolysis, fluorescence; inhibition, % at 12.2 µM; actives 0.56% (n = 370,000);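 active = inhibition above mean plus 3 SD of compounds lying within the high and low control bounds, cut at about 19% in these data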
# Target sequence (Q9NZ20 whole entry, looked up): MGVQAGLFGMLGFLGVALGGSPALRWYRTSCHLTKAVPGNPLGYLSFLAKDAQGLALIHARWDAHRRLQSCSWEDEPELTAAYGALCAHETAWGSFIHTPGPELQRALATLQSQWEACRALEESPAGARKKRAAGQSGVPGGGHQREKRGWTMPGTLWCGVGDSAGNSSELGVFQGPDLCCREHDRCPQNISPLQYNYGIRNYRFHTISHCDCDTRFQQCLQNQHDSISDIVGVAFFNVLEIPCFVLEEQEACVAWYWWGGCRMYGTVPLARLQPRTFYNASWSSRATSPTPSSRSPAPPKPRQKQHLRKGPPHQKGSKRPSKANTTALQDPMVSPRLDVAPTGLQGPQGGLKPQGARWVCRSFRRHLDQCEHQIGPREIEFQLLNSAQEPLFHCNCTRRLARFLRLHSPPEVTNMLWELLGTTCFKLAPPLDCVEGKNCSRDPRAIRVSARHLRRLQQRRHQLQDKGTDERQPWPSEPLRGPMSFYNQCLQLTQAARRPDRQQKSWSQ
# MsrA act: activates bovine MsrA enzyme; purified bovine MsrA, absorbance read-out; actives 0.3% (n = 360,000); activation, % at 10.6 µM; in the data active = activation above about 7.5%
# MsrA inhibitor: inhibits bovine methionine sulfoxide reductase A; AID 651718; actives 0.75% (n = 360,000); purified bovine MsrA, absorbance read-out; inhibition, % at 15.5 µM; in the data active = inhibition above about 4.5%
# ASAP1 inh: inhibitors of human ASAP1 ArfGAP activity. Q9ULH1. ASAP1-stimulated ARF1 GTP hydrolysis, GDP FP detection. inhibition, % at 16.5 µM. actives 0.19% (n = 360,000). AID 624377; in the data active = inhibition above about 25%
# ARFGAP1 inhibitor: inhibitors of rat ARFGAP1; Q62848; Arfgap1-stimulated ARF1 GTP hydrolysis, GDP FP detection; inhibition, % at 16.5 µM; actives 0.26% (n = 360,000);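 active = inhibition above a per-plate limit, mean inhibition of low control wells plus 3 SD, cut at about 25% in these data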
# Target sequence (Q62848 1-136 limits assumed): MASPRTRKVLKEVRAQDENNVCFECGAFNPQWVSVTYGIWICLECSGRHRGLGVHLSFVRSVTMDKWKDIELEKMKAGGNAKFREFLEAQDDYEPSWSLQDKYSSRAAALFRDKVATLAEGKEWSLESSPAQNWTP
#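 Material: rat Arfgap1 catalytic domain, aa 1-136; also added: human ARF1(Δ1-17)-GTP substrate; compound dosing: one concentration, 16.5 µM, DMSO 1.26%; incubation: GTP hydrolysis reaction 2 h at 25 °C; measured by: Tracer-displacement fluorescence polarization with EDTA stop, 620/688 nm; evaluation: % inhibition from polarization; repeats: one replicate per compound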
# Rev-erbA mod: modulates human Rev-erb alpha binding to DNA | activity, % at 10 µM | P20393 | Rev-erbα–FITC-DNA binding, fluorescence polarization, 90 min | AID 1259318 | actives 0.79% (n = 370,000);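 active = activity above about 14%, limit read from the data; passing the limit was not always enough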
# NR1D1 mod conf: confirmation of modulators of human Rev-erb alpha DNA binding; shares compounds with Rev-erbA mod; Rev-erb alpha FITC-DNA binding, fluorescence polarization, 90 min; activation, % at 25 µM; actives 61% (n = 3,000);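 active = activation at or above a set limit, or at least 3 SD above the negative control mean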
# RORg DNA counter: affects RORgamma DNA binding in a Rev-erb alpha counter-screen; IC50, µM; purified RORgamma protein-FITC-DNA binding, fluorescence polarization; actives 8% (n = 910); shares compounds with Rev-erbA mod;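 active = Compounds whose fitted half-maximal concentration for disrupting protein-DNA binding is below 10 micromolar; the record names Rev-erb in its text, so the target is in doubt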
# Numbers stand for hits; i = inactive; nt = not tested or not shown. A selection: hits, their analogues and other compounds. The true share with any hit is near 2.7%.
SMILES,sPLA2-III inh,MsrA act,MsrA inhibitor,ASAP1 inh,ARFGAP1 inhibitor,Rev-erbA mod,NR1D1 mod conf,others
Cc1cccc(N2C(=O)CC(Sc3nc(-c4ccccc4)c4cc(Cl)ccc4n3)C2=O)c1 (stereo not drawn),i,i,i,i,i,20,i,
C=CCN1C(=O)c2cccc3c(N4CCCCC4)ccc(c23)C1=O,i,i,i,i,i,19,24,
CCCCCc1ccc(OCCCC[n+]2cccc(C)c2)c(CCCCC)c1,i,i,i,i,i,21,28,
COc1ccccc1Oc1ccc2c(c1)C(=O)N(c1ccc(Br)c3cccnc13)C2=O,i,i,i,i,i,39,22,
COc1ccc2nc(SCC(=O)NC3CCCC3)c(C)cc2c1,i,i,i,i,i,29,32,RORg DNA counter=i
O=C1[C@H]2[C@@H](c3ccc(C(F)(F)F)cc3)N[C@]3(CCCN(Cc4ccc(C(F)(F)F)cc4)C3=O)[C@H]2C(=O)N1Cc1ccccc1,i,i,i,i,i,i,nt,
COc1ccc(C(=O)Nc2ccccc2C(=O)NC(Cc2ccc(O)cc2)C(=O)NNC(=O)c2ccccc2Cl)cc1 (stereo not drawn),i,i,i,i,i,24,19,
O=C(NCCN1CCCC1)c1ccc(Cl)cc1,i,i,i,i,i,i,nt,
CCc1ccc(-c2nc(NC(=O)c3ccc(OCC(=O)Nc4ccc(F)cc4)c(OC)c3)sc2C)cc1,i,i,i,i,i,113,66,RORg DNA counter=i
COc1ccc(C)cc1NC(=O)c1sc2ncn(CC(=O)N3CCCCC3)c(=O)c2c1C,i,i,i,i,i,29,24,
O=C(CSc1nc2ccccc2nc1N1CCCCC1)N1CCN(S(=O)(=O)c2cc(Cl)ccc2Cl)CC1,i,nt,nt,nt,nt,28,30,RORg DNA counter=i
CCOc1ccccc1NC(=O)c1cc2c(C)nn(-c3ccccc3)c2s1,i,nt,nt,nt,nt,i,nt,
COc1ccc(Cl)cc1NC(=O)c1cnc2sccn2c1=O,i,i,i,i,i,33,32,
COC(=O)[C@]12C[C@H](CC(=O)NCc3ccc(C)o3)C(=O)N(CCc3ccc(OC)c(OC)c3)C1=C[C@H](C1CCCC1)O[C@@H]2C,i,nt,nt,nt,nt,i,nt,
CC1CCN(Cc2cc(=O)oc3ccc(C(C)C)cc23)CC1,i,i,i,i,i,22,33,RORg DNA counter=i
Oc1ccc(/C=N/NC(=S)Nc2cccnc2)cc1O,i,i,i,i,i,i,nt,
O=C(NCc1ccco1)c1ccc(Cn2c(=O)c3ccccc3n(Cc3cccc(F)c3)c2=O)cc1,i,i,i,i,i,53,37,RORg DNA counter=i
C=C(C)[C@@H]1CC=C(C)CC1,nt,nt,nt,nt,nt,i,nt,
c1ccc(N(c2ccccc2)c2nc(N3CCCC3)nc(-n3ccnc3)n2)cc1,i,i,i,i,i,37,58,RORg DNA counter=8.5
COc1ccc(S(=O)(=O)N2CCCCC2)cc1NC(=O)c1cncc(Br)c1,i,i,i,i,i,41,19,
CCOC(=O)c1c(-c2ccc(C)s2)csc1NC(=O)c1cccs1,i,i,i,i,i,50,25,
COc1ccc(-c2nc3ccc(C)cn3c2Cc2ccccc2C(F)(F)F)cc1OC,i,nt,i,i,i,i,nt,
COc1ccc(-n2c(SCC(=O)NC3CCCCC3)nc3ccsc3c2=O)cc1,i,i,i,i,i,49,33,RORg DNA counter=i
CCN(CC)CCN1C(=O)C(=O)/C(=C(/O)c2ccc(OC(C)C)cc2)C1c1cccs1 (stereo not drawn),i,i,i,i,i,41,27,
COc1cc(-c2nnc(SCC(=O)N3C(C)CCCC3C)o2)cc(OC)c1OC (stereo not drawn),i,nt,nt,nt,nt,i,nt,
SMILES,sPLA2-III inh,MsrA act,MsrA inhibitor,ASAP1 inh,ARFGAP1 inhibitor,Rev-erbA mod,NR1D1 mod conf,others
CNc1ccccc1/C(O)=C(\C#N)C(=O)NCc1cccc2ccccc12,i,nt,nt,nt,nt,42,26,
COc1cc([C@@H]2c3cc4c(cc3C(O[C@@H]3O[C@@H]5CO[C@@H](c6cccs6)OC5[C@H](O)[C@H]3O)C3COC(=O)[C@@H]32)OCO4)cc(OC)c1O (stereo partly drawn),nt,nt,nt,nt,nt,i,nt,
COc1ccc(CCC[C@H](CCC(=O)N(c2ccccc2)c2ccccc2)CCc2ccccc2)cc1,i,nt,nt,nt,nt,i,nt,
Cc1nc2ccccn2c1C(=O)N/N=C/c1ccc2c(c1)OCO2,i,i,i,i,i,i,nt,
CCOc1ccc(C(=O)Nc2ccc(C(F)(F)F)n(C)c2=O)cc1,i,i,i,i,i,35,i,
COc1cc2c3nnc(-c4ccc(F)cc4)c-3cn(Cc3ccc(F)cc3)c2cc1OC,i,i,i,i,i,35,27,
CN(Cc1cccs1)c1ncnc2sccc12,i,i,i,i,i,i,nt,
CCOC(=O)N1CCN(C2=C(NS(=O)(=O)c3ccc(NC(C)=O)cc3)C(=O)c3ccccc3C2=O)CC1,i,i,i,i,i,i,nt,
CCOc1ccccc1NC(=O)CSc1nc(N)c(C#N)cc1C#N,i,i,i,i,i,84,46,RORg DNA counter=i
COc1ccc2c(c1)OC[C@H]1[C@H]2N2C(=O)c3cc(C)ccc3NC(=O)[C@@]2(C)[C@H]1c1ccccc1,nt,i,nt,nt,nt,nt,nt,
Cc1sc2ncnc(N3CCC(C(=O)Nc4nnc(CC(C)C)s4)CC3)c2c1C,i,i,i,i,i,17,i,
COc1ccccc1Nc1nc(-c2sc(NC(=O)C(C)(C)C)nc2C)cs1,i,i,i,i,i,i,nt,
O=C(NCc1ccco1)c1ccc(Cn2c(=O)c3ccccc3n(Cc3ccc(Cl)cc3)c2=O)cc1,i,i,i,i,i,i,nt,
O=C(CSc1nnc(-c2cccs2)n1-c1ccccc1)N1CCCc2ccccc21,i,i,i,i,i,110,101,RORg DNA counter=i
CC(C)(Sc1cc(C(C)(C)C)c(O)c(C(C)(C)C)c1)Sc1cc(C(C)(C)C)c(O)c(C(C)(C)C)c1,i,i,i,i,i,i,nt,
CS(=O)(=O)c1ccc(Cl)c(NC(=O)CSc2nnc(C3CC3)n2C2CC2)c1,i,i,i,i,i,17,i,
COc1ccc(C2C(C(=O)N3CCC(C)CC3)CC(=O)N2c2ccc(OC)cc2)cc1 (stereo not drawn),i,nt,nt,nt,nt,i,nt,
FC(F)(F)c1cc(-c2ccco2)nc(-n2nnc3ccccc32)n1,i,i,i,i,i,21,i,
CC(C)C[C@H]1COc2cccc(N3CCSCC3)c2S(=O)(=O)N1C,i,nt,nt,nt,nt,i,nt,
O=C(NCc1cccc2ccccc12)Nc1ccccc1,i,i,i,i,i,i,nt,
O=C(Nc1ccc(S(=O)(=O)C(F)F)cc1)c1ccc2c(=O)n3c(nc2c1)CCC3,i,i,i,i,i,20,i,
CCOc1ccc(CCNC(=O)c2cc(-c3ccccc3)c(N3CCOCC3)s2)cc1,i,i,i,i,i,91,80,RORg DNA counter=i
C(#CC1=CCCCC1)CNCc1ccccc1,i,nt,nt,nt,nt,i,nt,
